Consider one compound from ChEMBL document CHEMBL4387708, “Enhancement of Benzothiazoles as Pteridine Reductase-1 Inhibitors for the Treatment of Trypanosomatidic Infections” (J Med Chem, 2019).

One data set deals with Cytochrome P450 2C19 (Homo sapiens, UniProt P33261). Briefly: Inhibition of human CYP2C19 expressed in baculovirus infected insect cells using beetle D-luciferin as substrate preincubated for 30 mins followed by NADPH addition and measured after 30 mins by CYP450-Glo assay.
Data set [1] is described as follows: Cmax in BALB/c mouse at 20 mg/kg, po by LC-MS analysis. The format is ADME, organism-based. Set-up: dose 20 mg/kg, route oral. The note with it: in vivo. An outline of the steps: (§1)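 Snapshot PK in healthy BALB/c mice. Free compound given in 8% DMSO at 1 mg/kg IV or 20 mg/kg per os; for the formulated arm it was solubilized with hydroxypropyl-β-cyclodextrin (50%) and given at 20 mg/kg per os. Plasma levels were quantified by LC-MS on a C18 column with triple-quadrupole ESI detection in positive ion mode.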

Data set [2] is described as follows: Mitochondrial toxicity in human 786-O cells measured after 6 hrs by MitoTracker Red chloromethyl-X-rosamine based assay. The format is cell-based, 786-0.
Data set [3] in a line: Cytotoxicity against human U2OS cells assessed as reduction in cell number. It counts as cell-based.
The test system of data set [4] is Trypanosoma brucei. Briefly: Growth inhibition of Trypanosoma brucei bloodstream forms measured after 72 hrs by resazurin-based fluorescence assay. It counts as organism-based. An outline of the steps: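 Mid-log bloodstream-form T. brucei were seeded at a final 5 x 10^3/mL in supplemented HMI-9 with serial compound dilutions. Cultures ran 72 h at 37 °C, 5% CO₂, then 4 h more after resazurin. Fluorescence was read at ex 540/em 620 nm, and EC₅₀ was fitted by non-linear regression.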
(The colour change of resazurin is a common sign of viable cells or microbes.)

Data set [5] is described as follows: Cmax in BALB/c mouse at 1 mg/kg, iv by LC-MS analysis. The format is ADME, organism-based. Set-up: dose 1 mg/kg, route intravenous. Particulars: in vivo. An outline of the steps:
as §1

The nature of data set [6]: Cmax in BALB/c mouse at 20 mg/kg, po co-formulated with hydroxypropyl-beta-cyclodextrin by LC-MS analysis. The note with it: in vivo. Details: dose 20 mg/kg, route oral. The format is ADME, organism-based. The procedure, abridged: as §1
A short description of data set [7]: Selectivity index ratio of GI50 for human U2OS cells to EC50 for growth inhibition of Trypanosoma brucei bloodstream forms. The format is toxicity. Particulars: read-out: Ratio GI50/EC50.
A short description of data set [8]: Half-life in BALB/c mouse at 20 mg/kg, po co-formulated with hydroxypropyl-beta-cyclodextrin by LC-MS analysis. The format is ADME, organism-based. The note with it: in vivo. An outline of the steps:
as §1

A further data set addresses Cytochrome P450 2C9 (Homo sapiens, UniProt P11712). Briefly: Inhibition of human CYP2C9 expressed in baculovirus infected insect cells using beetle D-luciferin as substrate preincubated for 30 mins followed by NADPH addition and measured after 30 mins by CYP450-Glo assay.
A short description of data set [9]: Selectivity index ratio of NOAEL for human THP1 cells to EC50 for growth inhibition of Trypanosoma brucei bloodstream forms. The format is toxicity. The note with it: read-out: Selectivity Index.
In data set [10] the test system is Trypanosoma brucei. Kind of data set: Inhibition of N-terminal His-tagged Trypanosoma brucei pteridine reductase 1 at 50 uM using di-hydrobiopterine as substrate measured at 1 min interval for 50 mins in presence of NADPH relative to control. The procedure, abridged:
(§2)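 Photometric PTR1 assay with NADPH and dihydrobiopterin substrate. H₄B formation is coupled non-enzymatically to cytochrome c reduction, read as signal increase at 550 nm.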

Data set [11] in a line: Clearance in BALB/c mouse at 20 mg/kg, po by LC-MS analysis. The format is ADME, organism-based. The note with it: in vivo. The procedure, abridged:
as §1

For another data set, the target named is T1, Pteridine reductase 1 (Leishmania major, UniProt Q01782).
T1 sequence (Q01782 whole entry): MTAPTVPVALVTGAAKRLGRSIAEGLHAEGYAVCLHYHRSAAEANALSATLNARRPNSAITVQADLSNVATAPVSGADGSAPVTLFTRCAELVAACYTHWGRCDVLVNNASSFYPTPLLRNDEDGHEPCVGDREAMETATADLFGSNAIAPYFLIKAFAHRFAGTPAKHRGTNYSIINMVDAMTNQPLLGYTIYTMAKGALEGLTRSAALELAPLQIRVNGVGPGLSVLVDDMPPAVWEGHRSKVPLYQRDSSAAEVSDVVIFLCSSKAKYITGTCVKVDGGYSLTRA
Briefly: Inhibition of Leishmania major pteridine reductase 1 using di-hydrobiopterine as substrate in presence of NADPH. The note with it: read-out: IC50. An outline of the steps:
as §2

Data set [12] is described as follows: Half-life in BALB/c mouse at 1 mg/kg, iv by LC-MS analysis. The format is ADME, organism-based. Particulars: in vivo. An outline of the steps: as §1
The next data set has as its system Leishmania infantum. Kind of data set: Growth inhibition of luciferase expressing Leishmania infantum axenic amastigotes infected in human THP1 cells at 10 uM measured after 72 hrs by steady-glo luminescence assay relative to control. The format is organism-based. The note with it: leishmania infantum, 72 h, 10 µM.
In data set [13] the target is T2, Pteridine reductase 1 (Leishmania major) (UniProt Q01782).
T2 sequence (whole entry): T1 sequence (Q01782 whole entry)
Briefly: Inhibition of Leishmania major pteridine reductase 1 at 50 uM using di-hydrobiopterine as substrate in presence of NADPH relative to control. An outline of the steps:
as §2

A short description of data set [14]: AUC in BALB/c mouse at 20 mg/kg, po by LC-MS analysis. The format is ADME, organism-based. The note with it: in vivo. An outline of the steps:
as §1

Data set [15] is described as follows: Thermodynamic solubility of the compound in phosphate buffered saline/50%DMSO after 24 hrs by spectrophotometric method. It counts as physicochemical. The note with it: read-out: Therm_solubility. The procedure, abridged: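 Over-saturated suspensions (theoretical maximum 100 µg/mL) in water, PBS, PBS + 10% DMSO or PBS + 50% DMSO were stirred at 1200 rpm for 24 h at 25 °C. They were filtered at 0.2 µm and diluted 1:1 with ACN. Concentration was quantified by UV using a molar extinction coefficient determined at 340 nm.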

A further data set has as its system Trypanosoma cruzi. Kind of data set: Growth inhibition of trypomastigote form of Trypanosoma cruzi Y infected in human U2OS cells at 50 uM measured after 72 hrs by DRAQ5 DNA dye based confocal microscopic analysis relative to control. Particulars: Trypanosoma cruzi, Y, U2OS, read-out: GI. The format is organism-based.
Data set [16] can be described thus: Selectivity ratio of IC50 for Leishmania major pteridine reductase 1 to IC50 for N-terminal His-tagged Trypanosoma brucei pteridine reductase 1.
The nature of data set [17]: Half-life in BALB/c mouse at 20 mg/kg, po by LC-MS analysis. It counts as ADME, organism-based. Particulars: in vivo. An outline of the steps:
as §1

Chain of Cytochrome P450 2C9 (P11712 whole entry): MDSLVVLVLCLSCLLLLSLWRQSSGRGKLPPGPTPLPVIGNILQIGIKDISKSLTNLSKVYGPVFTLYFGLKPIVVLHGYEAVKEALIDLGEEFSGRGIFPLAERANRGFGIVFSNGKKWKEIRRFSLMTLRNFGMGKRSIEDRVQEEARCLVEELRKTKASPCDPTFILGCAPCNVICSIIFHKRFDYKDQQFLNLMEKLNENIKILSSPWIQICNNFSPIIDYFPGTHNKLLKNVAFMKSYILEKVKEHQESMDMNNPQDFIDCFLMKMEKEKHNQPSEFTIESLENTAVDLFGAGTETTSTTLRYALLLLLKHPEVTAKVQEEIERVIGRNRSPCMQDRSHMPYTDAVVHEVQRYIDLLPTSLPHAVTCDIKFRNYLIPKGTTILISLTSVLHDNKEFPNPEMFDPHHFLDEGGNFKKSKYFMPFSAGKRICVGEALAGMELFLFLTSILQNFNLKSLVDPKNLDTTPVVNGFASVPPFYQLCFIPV
Chain of Cytochrome P450 2C19 (P33261 whole entry): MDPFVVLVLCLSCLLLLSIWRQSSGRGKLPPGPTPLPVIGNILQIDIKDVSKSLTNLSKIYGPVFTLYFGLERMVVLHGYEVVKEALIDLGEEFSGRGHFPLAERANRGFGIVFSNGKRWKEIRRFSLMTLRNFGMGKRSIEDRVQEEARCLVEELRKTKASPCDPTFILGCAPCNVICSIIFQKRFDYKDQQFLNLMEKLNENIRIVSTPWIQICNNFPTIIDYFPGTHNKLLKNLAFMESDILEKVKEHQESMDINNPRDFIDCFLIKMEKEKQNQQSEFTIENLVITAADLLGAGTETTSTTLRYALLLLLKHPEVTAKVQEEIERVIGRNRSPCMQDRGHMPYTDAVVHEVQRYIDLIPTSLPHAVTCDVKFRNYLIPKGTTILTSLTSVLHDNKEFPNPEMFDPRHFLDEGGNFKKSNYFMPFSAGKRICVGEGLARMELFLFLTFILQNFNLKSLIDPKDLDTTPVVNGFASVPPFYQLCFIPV

The IC50 is the concentration that gives 50% inhibition. Usually Cmax stands for the highest concentration seen after dosing. Broadly, the GI50 is the concentration that inhibits growth by half. In general, EC50 refers to the concentration at which the effect is half-maximal. A lower EC50 goes with higher potency in that assay. As a reminder, the half-life is the time needed for the level to fall by half in the phase considered. A high value points to slow loss. A word on the CL/F: it is the apparent clearance, not corrected for the fraction that reaches the circulation. As usually defined, the AUC is the area under the concentration-time curve, a measure of exposure. High values mean high exposure, low ones low exposure. Consider `Nc1nc2ccc(C(=O)NCc3ccccc3)cc2s1`, for which the IC50 on Cytochrome P450 2C19 is above 25 µM; against Cytochrome P450 2C9, above 25 µM; on Pteridine reductase 1 it was 61.3 µM. The figures for the Cmax in data set [1], in data set [5] and in data set [6] were 826 ng/mL, 1630 ng/mL and 13 µM, respectively. The compound also had an IC50 at 6 h in data set [2] above 25 µM. Moreover, in data set [3], the GI50 was above 25 µM. Besides, the EC50 in the data set with Trypanosoma brucei [4] was found to be 7 µM. The selectivity ratio in data set [7] and in data set [9] was above 10 throughout. Moreover, the half-life is 34.8 h in data set [8], 3.45 h in data set [12] and 43.5 h in [17]. Besides, the inhibition (with Trypanosoma brucei [10]; in data set [13]) was above 60% each time. For the same compound, the CL/F in [11] was found to be 68 mL/min/kg. In addition, the “growth inhibition (GI)” value in the data set on Leishmania infantum is given as “Non-Toxic”. This compound displayed an AUC in data set [14] of 4690 ng·h/mL. For the same compound, the solubility thermodynamic at 24 h in [15] was above 100 µg/mL. The inhibition at 50 µM in the data set with Trypanosoma cruzi stood at 51.3%. The Ratio IC50 in data set [16] lay in the range of 2 to 100.
